Assay results pooled from the literature.
Each line is one published result; the experiments were not run side by side.
Target: Serine/threonine-protein kinase 24 (STK24, Homo sapiens, UniProt Q9Y6E0)

Compound	observed	action	technique	concentration	quantity	result
COCc1c(-c2cc3cc(C)cc(OC)c3s2)c2c(N)ncnn2c1CN1CCNC(=O)C1	cell-free assay		competition with immobilised ligand	1 µM	inhibition	90.6%
Cn1cc(-c2cccc(N3CCc4c(sc5c4CC(C)(C)C5)C3=O)c2CO)cc(Nc2ccncn2)c1=O	enzyme activity	inhibitor		1 µM	inhibition	3%
COc1ncccc1-c1cnn2ccc(N3CCN(C(=O)OC(C)C)CC3)nc12	binding		competition with immobilised ligand	1 µM	remaining binding	84%
Nc1ncc(-c2nc(N3CCOCC3)nc(N3CCOCC3)n2)c(C(F)F)n1	binding		competition with immobilised ligand	10 µM	remaining binding	91%
N#CC1(c2ccccn2)CCN(Cc2cc(C(=O)O)c(=O)n3ccccc23)CC1	cell-free assay		competition with immobilised ligand	1 µM	remaining binding	100%
CC(C)(C)c1cc(C=C(C#N)C#N)cc(Br)c1O	enzyme activity	inhibitor		0.5 µM	remaining activity	96.3%
Cn1cncc1[C@@](O)(COc1ccc(C#N)cc1-c1ccc(OC(F)(F)F)cc1)c1ccc(C#N)cc1	cell-free assay		competition with immobilised ligand	1 µM	remaining binding	100%
Cc1nn(C)cc1-c1nc2c(N3CCN(Cc4ccc(Cl)cc4)CC3)c(Cl)cnc2[nH]1	binding		competition with immobilised ligand	1 µM	remaining binding	85%
Cn1cc(-c2cc(F)cc(N3CCn4c(cc5c4CCCC5)C3=O)c2CO)cc(Nc2ccc(N3CCN(C4COC4)CC3)cn2)c1=O	enzyme activity	inhibitor		0.1 µM	inhibition	18%
O=c1[nH]c2ccccc2n1C1CCN(Cc2ccc(-c3[nH]c4cc5ncnc5cc4nc3-c3ccccc3)cc2)CC1	cell-free assay			0.5 µM	remaining signal	90.7%
